Legend:
[1] = species on record: Rattus norvegicus; assay: Half life in Sprague-Dawley rat plasma assessed as formation of perzinfotel; format: ADME
Summary of the method: (§1)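 Dissolved at 0.05 mg/mL in rat plasma and incubated at 37 °C for 0–24 h. Samples quenched with acetonitrile and centrifuged; supernatant diluted and run on HPLC. Parent and conversion products quantified by peak area at 304 nm, corrected by internal standard, and confirmed by LC/MS. Kinetics fitted to a two-step first-order model.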

[2] = Half life in pH 8.5 buffer assessed as formation of perzinfotel; format: physicochemical
Summary of the method: (§2)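 Compound at a final 0.01 mg/mL in 9:1 pH 8.5 buffer or simulated intestinal fluid:acetonitrile, 37 °C. HPLC injections every 4 h over 24 h, with peak area at 304 nm corrected by internal standard and identities confirmed by LC/MS. Conversion kinetics fitted to a two-step first-order model to give rate constants, half-lives and Tmax of the hemiester.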

[3] = Half life in simulated intestinal fluid assessed as formation of perzinfotel; format: physicochemical; conditions: simulated gi fluid; summary of the method: as §2
[4] = species on record: Rattus norvegicus; assay: Tmax in Sprague-Dawley rat plasma assessed as formation of benzoic acid [2-(8,9-dioxo-2,6-diaza-bicyclo[5.2.0]non-1(7)-en-2-yl)-ethyl]-hydroxy-phosphinoyloxymethyl ester; format: ADME; conditions: in vitro; summary of the method: as §1
[5] = Tmax in pH 8.5 buffer assessed as formation of benzoic acid [2-(8,9-dioxo-2,6-diaza-bicyclo[5.2.0]non-1(7)-en-2-yl)-ethyl]-hydroxy-phosphinoyloxymethyl ester; format: physicochemical; summary of the method: as §2
[6] = Tmax in simulated intestinal fluid assessed as formation of benzoic acid [2-(8,9-dioxo-2,6-diaza-bicyclo[5.2.0]non-1(7)-en-2-yl)-ethyl]-hydroxy-phosphinoyloxymethyl ester; format: physicochemical; conditions: simulated gi fluid; summary of the method: as §2
[7] = target: Glutamate NMDA receptor; assay: Displacement of [3H]CGP-39653 from rat brain NMDA receptor
Summary of the method: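 Competitive displacement of [3H]CGP-39653 at the NMDA recognition site, using rat whole-brain membranes.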

[8] = Chemical stability at pH 1 after 4 hrs; format: physicochemical; conditions: buffer, read-out: Stability
Summary of the method: (§3)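 Compound at 0.01 mg/mL final in a 9:1 mix of aqueous buffer (pH 1.0, 4.5, 6.6 or 7.4) or simulated gastric fluid with acetonitrile, held at 37 °C in the autosampler. Injected every 4 h over 24 h onto C8 HPLC. Percent remaining from peak area at 304 nm, corrected by internal standard; products confirmed by LC/MS (-ESI).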

[9] = Chemical stability at pH 4.5 after 4 hrs; format: physicochemical; conditions: buffer, read-out: Stability; summary of the method: as §3
[10] = Chemical stability at pH 6.6 after 4 hrs; format: physicochemical; conditions: buffer, read-out: Stability; summary of the method: as §3
[11] = Chemical stability at pH 7.4 after 4 hrs; format: physicochemical; conditions: buffer, read-out: Stability; summary of the method: as §3
[12] = Chemical stability in simulated gastric fluid after 4 hrs; format: physicochemical; conditions: read-out: Stability; summary of the method: as §3

Row | SMILES | t1/2 [1] [h] | t1/2 [2] [h] | t1/2 [3] [h] | Tmax [4] [h] | Tmax [5] [h] | Tmax [6] [h] | IC50 [7] [µM] | remaining at 4 h [8] [%] | remaining at 4 h [9] [%] | remaining at 4 h [10] [%] | remaining at 4 h [11] [%] | remaining at 4 h [12] [%]
1 | O=C(OCOP(=O)(O)CCN1CCCNc2c1c(=O)c2=O)c1ccccc1 | 0.87 | > 24 | > 24 | 0.19 | 9.14 | 14.48 | 17 |  |  |  |  | 
2 | CC(C)OC(=O)OCOP(=O)(CCN1CCCNc2c1c(=O)c2=O)OCOC(=O)OC(C)C |  |  |  |  |  |  |  | 100 | 100 | 97.7 | 94.1 | 100

— ChEMBL document CHEMBL1143386, “Prodrugs of perzinfotel with improved oral bioavailability” (J Med Chem, 2009)
